Laboratory results published in ChEMBL document CHEMBL4342410, “Design and Discovery of N-(3-(2-(2-Hydroxyethoxy)-6-morpholinopyridin-4-yl)-4-methylphenyl)-2-(trifluoromethyl)isonicotinamide, a Selective, Efficacious, and Well-Tolerated RAF Inhibitor Targeting RAS Mutant Cancers: The Path to the Clinic” (J Med Chem, 2020).

Assays:
[1] = Intrinsic clearance in human liver microsomes; type: ADME, Microsome; conditions: read-out: CLH
[2] = target: T1, RAF proto-oncogene serine/threonine-protein kinase (Homo sapiens, UniProt P04049); assay: Inhibition of CRAF in human Calu6 cells assessed as reduction MEK phosphorylation measured after 1 hr by sandwich ELISA; type: cell-based
[3] = Apparent permeability across apical to basolateral side in human Caco2 cells at pH 7.4 by LC/MS/MS analysis; type: ADME, cell-based; conditions: Caco-2, pH 7.4
[4] = target: Serine/threonine-protein kinase B-raf (Homo sapiens, UniProt P15056); assay: Binding affinity to wild-type human partial length BRAF (S429 to E741 residues) expressed in mammalian expression system at 1 uM by Kinomescan method relative to control
[5] = system: Serine/threonine-protein kinase B-raf (Homo sapiens), P15056 [V600E]; assay: Binding affinity to human partial length BRAF V600E mutant (S429 to E741 residues) expressed in mammalian expression system at 1 uM by Kinomescan method relative to control
[6] = target: T1, RAF proto-oncogene serine/threonine-protein kinase; assay: Binding affinity to wild-type human partial length CRAF (I330 to T640 residues) expressed in bacterial expression system at 1 uM by Kinomescan method relative to control
[7] = target: T2, Discoidin domain-containing receptor 2 (Homo sapiens) (UniProt Q16832); assay: Binding affinity to wild-type human partial length DDR2 (V555 to E855 residues) expressed in mammalian expression system at 1 uM by Kinomescan method relative to control
T2 sequence (whole entry): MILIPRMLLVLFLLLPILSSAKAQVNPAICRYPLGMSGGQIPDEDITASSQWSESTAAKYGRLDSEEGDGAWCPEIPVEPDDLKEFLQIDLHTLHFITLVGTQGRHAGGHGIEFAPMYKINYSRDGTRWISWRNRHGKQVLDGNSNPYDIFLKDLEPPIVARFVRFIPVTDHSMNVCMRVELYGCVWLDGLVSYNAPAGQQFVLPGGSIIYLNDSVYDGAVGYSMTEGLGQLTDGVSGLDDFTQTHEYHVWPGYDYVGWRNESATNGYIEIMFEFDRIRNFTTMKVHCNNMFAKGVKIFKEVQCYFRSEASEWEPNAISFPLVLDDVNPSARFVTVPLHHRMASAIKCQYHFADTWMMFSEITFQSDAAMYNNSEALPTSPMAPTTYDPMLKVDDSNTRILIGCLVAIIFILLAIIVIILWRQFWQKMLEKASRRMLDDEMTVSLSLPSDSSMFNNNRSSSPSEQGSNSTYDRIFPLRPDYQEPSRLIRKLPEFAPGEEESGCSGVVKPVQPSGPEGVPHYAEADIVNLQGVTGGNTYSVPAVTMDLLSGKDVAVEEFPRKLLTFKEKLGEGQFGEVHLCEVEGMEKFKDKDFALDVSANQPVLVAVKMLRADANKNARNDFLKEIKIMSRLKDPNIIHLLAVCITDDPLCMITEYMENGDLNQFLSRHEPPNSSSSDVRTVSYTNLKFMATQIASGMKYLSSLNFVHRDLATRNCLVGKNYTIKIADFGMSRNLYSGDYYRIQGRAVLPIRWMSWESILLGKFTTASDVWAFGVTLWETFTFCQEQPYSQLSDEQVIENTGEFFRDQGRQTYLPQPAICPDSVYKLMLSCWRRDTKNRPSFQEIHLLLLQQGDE
Summary of the method: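 KINOMEscan competition binding panel of about 456 kinases, compound tested at 1 μM. Activity is given as % of control = [(test signal − positive control signal)/(negative control signal − positive control signal)] × 100.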

[8] = Cmax in mouse at 4 mg/kg, po; type: ADME, organism-based; design: dose 4 mg/kg, route oral; conditions: in vivo
[9] = Cmax in dog at 0.4 mg/kg, po; type: ADME, organism-based, Canis lupus familiaris; design: dose 0.4 mg/kg, route oral; conditions: in vivo
[10] = AUC (infinity) in rat at 4 mg/kg, po; type: ADME, organism-based; design: dose 4 mg/kg, route oral, time infinity; conditions: in vivo
[11] = Oral bioavailability in rat at 4 mg/kg; type: ADME, organism-based; conditions: in vivo
Rattus norvegicus = assay: In vivo inhibition of CRAF in po dosed nude rat xenografted with human Calu6 cells harboring KRAS Q61K mutant assessed as reduction in tumor MEK phosphorylation administered as single dose measured after 1 to 48 hrs by sandwich ELISA; type: functional, organism-based
Summary of the method: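 Calu-6 (KRAS Q61K) xenograft-bearing nude rats were given a single oral dose of 15, 35, 75 or 150 mg/kg. Tumor and blood were sampled at 1, 4, 7, 24 and 48 h post-dose. Tumor pMEK was quantified by MSD immunoassay and expressed as percent pMEK. Free plasma exposure was determined in parallel.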

Calu-6 [12] = assay: Antitumor activity against human Calu6 cells harboring KRAS Q61K mutant xenografted in nude rat assessed as tumor growth at 35 mg/kg, po administered daily for 18 days starting from day 13 post tumor implantation and measured on day 31 relative to control; type: functional
Summary of the method: (§1)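 Nude rats bearing Calu-6 (KRAS Q61K) human NSCLC xenografts received vehicle or drug p.o. daily at 15, 35, 75 or 150 mg/kg. Dosing began 13 days after tumor implantation and ran to day 31, i.e. 18 days of treatment. Tumor volumes were read out as %T/C or % regression versus vehicle on day 31. Body weight was also tracked.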

Calu-6 [13] = assay: Antitumor activity against human Calu6 cells harboring KRAS Q61K mutant xenografted in nude rat assessed as tumor regression at 150 mg/kg, po administered daily for 18 days starting from day 13 post tumor implantation and measured on day 31 relative to control; type: functional; summary of the method: as §1
[14] = Time of last measurable concentration in nude rat xenografted with human Calu6 cells harboring KRAS Q61K mutant at 15 mg/kg, po administered daily for 18 days starting from day 13 post tumor implantation and measured on day 31; type: ADME, organism-based; conditions: in vivo, 432 h
Summary of the method: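 Calu-6 xenograft nude rats were dosed orally once daily at 15, 35, 75 or 150 mg/kg from day 13 after implantation to day 31. Plasma was collected after the last dose on day 31, drug concentrations were measured, and PK parameters including AUC were calculated for each dose.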

[15] = Cmax in nude rat xenografted with human Calu6 cells harboring KRAS Q61K mutant at 35 mg/kg, po administered daily for 18 days starting from day 13 post tumor implantation and measured on day 31; type: ADME, organism-based; design: dose 35 mg/kg, route oral; conditions: in vivo
Summary of the method: (§2)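 Nude rats carrying Calu-6 (KRAS Q61K) NSCLC xenografts were dosed p.o. once daily at 15, 35, 75 or 150 mg/kg from day 13 to day 31 after implant. Plasma was collected after the last dose and drug concentration was measured. AUC and Cmax were calculated per dose on day 31.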

[16] = Cmax in nude rat xenografted with human Calu6 cells harboring KRAS Q61K mutant at 75 mg/kg, po administered daily for 18 days starting from day 13 post tumor implantation and measured on day 31; type: ADME, organism-based; design: dose 75 mg/kg, route oral; conditions: in vivo; summary of the method: as §2
[17] = AUC (0 to 24 hrs) in nude rat xenografted with human Calu6 cells harboring KRAS Q61K mutant at 150 mg/kg, po administered daily for 18 days starting from day 13 post tumor implantation and measured on day 31; type: ADME, organism-based; design: dose 150 mg/kg, time < 24 hr, route oral; conditions: in vivo; summary of the method: as §2
[18] = Distribution coefficient, log D of compound at pH 6.5; type: physicochemical; conditions: octanol/water
[19] = Protein binding in human plasma; type: ADME, cell-free; conditions: read-out: PPB (converted)
[20] = target: Voltage-gated inwardly rectifying potassium channel KCNH2 (Homo sapiens, UniProt Q12809); assay: Inhibition of human ERG by patch clamp method
Summary of the method: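 hERG inhibition measured by manual patch clamp.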

T1 sequence (P04049 whole entry): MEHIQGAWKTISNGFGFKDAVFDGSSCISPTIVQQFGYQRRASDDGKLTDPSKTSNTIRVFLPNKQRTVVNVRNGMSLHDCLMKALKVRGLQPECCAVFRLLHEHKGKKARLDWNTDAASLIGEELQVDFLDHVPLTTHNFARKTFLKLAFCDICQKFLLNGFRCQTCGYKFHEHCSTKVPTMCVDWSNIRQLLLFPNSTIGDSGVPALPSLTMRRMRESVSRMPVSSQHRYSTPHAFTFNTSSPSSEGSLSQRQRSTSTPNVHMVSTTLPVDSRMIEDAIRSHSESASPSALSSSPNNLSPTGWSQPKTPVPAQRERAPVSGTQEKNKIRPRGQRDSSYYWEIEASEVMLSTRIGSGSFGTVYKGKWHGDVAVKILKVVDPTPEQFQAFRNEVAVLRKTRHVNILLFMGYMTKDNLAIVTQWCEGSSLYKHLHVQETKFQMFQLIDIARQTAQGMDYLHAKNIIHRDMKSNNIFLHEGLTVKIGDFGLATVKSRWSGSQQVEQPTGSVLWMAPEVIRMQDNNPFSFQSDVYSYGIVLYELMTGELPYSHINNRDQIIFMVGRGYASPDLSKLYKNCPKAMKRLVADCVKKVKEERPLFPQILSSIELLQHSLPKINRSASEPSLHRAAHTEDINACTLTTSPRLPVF
Sequence of Serine/threonine-protein kinase B-raf (Homo sapiens), P15056 [V600E] (P15056 whole entry V600E, the tested form may be a part): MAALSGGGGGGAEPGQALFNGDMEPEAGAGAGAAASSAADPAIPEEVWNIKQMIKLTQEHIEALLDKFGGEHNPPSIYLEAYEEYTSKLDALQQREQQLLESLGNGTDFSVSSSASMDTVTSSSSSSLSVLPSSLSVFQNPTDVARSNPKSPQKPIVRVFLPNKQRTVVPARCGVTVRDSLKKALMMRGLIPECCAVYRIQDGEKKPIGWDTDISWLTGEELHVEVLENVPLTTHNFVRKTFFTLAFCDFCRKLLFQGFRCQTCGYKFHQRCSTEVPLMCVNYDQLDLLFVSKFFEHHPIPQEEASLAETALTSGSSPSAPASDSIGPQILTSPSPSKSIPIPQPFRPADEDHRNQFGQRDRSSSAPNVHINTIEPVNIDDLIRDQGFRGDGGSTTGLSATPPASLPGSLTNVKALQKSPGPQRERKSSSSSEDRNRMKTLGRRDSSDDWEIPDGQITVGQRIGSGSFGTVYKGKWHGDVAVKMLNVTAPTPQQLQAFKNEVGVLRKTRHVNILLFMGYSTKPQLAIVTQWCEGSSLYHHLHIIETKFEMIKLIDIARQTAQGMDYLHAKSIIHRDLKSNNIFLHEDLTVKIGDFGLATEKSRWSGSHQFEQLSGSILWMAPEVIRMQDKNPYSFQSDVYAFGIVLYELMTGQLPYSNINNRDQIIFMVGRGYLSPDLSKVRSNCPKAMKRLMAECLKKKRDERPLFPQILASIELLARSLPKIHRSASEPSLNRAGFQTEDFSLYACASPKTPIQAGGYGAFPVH
Sequence of Serine/threonine-protein kinase B-raf (P15056 whole entry, the tested form may be a part): as the sequence (P15056 whole entry V600E, the tested form may be a part) above, with E600V counted along it
Sequence of Voltage-gated inwardly rectifying potassium channel KCNH2 (Q12809 whole entry): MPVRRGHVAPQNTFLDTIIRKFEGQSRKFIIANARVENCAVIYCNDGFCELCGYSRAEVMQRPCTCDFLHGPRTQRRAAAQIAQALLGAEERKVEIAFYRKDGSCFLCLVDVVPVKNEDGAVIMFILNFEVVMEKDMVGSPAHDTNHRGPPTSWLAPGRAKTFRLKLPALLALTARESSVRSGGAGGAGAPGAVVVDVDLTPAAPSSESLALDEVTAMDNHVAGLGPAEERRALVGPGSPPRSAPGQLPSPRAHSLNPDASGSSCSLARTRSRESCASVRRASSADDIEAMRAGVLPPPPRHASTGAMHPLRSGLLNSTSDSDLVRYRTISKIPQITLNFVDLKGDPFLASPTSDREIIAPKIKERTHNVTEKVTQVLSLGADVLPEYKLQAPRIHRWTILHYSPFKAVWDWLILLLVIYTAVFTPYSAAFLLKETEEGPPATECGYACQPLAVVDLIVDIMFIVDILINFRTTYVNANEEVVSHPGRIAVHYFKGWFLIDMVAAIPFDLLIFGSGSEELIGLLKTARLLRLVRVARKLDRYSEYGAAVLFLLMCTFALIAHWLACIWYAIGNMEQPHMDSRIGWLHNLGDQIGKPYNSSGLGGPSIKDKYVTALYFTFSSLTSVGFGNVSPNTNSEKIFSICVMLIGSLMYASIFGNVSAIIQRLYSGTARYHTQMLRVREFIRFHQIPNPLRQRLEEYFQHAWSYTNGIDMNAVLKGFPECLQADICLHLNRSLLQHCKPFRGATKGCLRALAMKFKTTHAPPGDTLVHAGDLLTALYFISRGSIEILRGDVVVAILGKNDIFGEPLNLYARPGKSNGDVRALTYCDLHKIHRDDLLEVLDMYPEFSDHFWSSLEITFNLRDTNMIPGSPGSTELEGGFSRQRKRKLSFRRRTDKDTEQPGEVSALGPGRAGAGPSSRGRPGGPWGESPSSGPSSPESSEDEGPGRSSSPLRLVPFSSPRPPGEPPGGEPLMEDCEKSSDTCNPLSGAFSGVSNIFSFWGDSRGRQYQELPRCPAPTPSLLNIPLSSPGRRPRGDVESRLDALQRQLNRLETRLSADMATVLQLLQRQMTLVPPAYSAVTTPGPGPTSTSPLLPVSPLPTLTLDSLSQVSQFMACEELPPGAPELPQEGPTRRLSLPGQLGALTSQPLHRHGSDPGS

Cc1ccc(NC(=O)c2ccnc(C(F)(F)F)c2)cc1-c1cc(OCCO)nc(N2CCOCC2)c1 [NAPORAFENIB]
microsomal CLint [1]: 13.5 µL/min/mg
EC50 [2]: 14 to 50 nM
Papp A→B [3]: 9 ×10⁻⁶ cm/s
Activity [4]: > 98%
Activity [5]: > 98%
Activity [6]: > 98%
Activity [7]: 84%
Cmax [8]: 1600 nM
Cmax [9]: 400 nM
AUC(0-inf) [10]: 1.8 µM·h
bioavailability [11]: 38%
inhibition (Rattus norvegicus): Dose-dependent effect
T/C (Calu-6 [12]): 9%
Activity (Calu-6 [13]): 56%
Tlast [14]: 24 h
Cmax [15]: 2350 nM
Cmax [16]: 8680 nM
AUC at 24 h [17]: 217 µM·h
logD [18]: > 4
fraction unbound [19]: 0.02
IC50 [20]: > 10000 nM
